Experimental findings from ChEMBL document CHEMBL1128698, “5-Arylthio-substituted 2-amino-4-oxo-6-methylpyrrolo[2,3-d]pyrimidine antifolates as thymidylate synthase inhibitors and antitumor agents” (J Med Chem, 1995) are described below.

One may read the IC50 as the midpoint of a concentration-inhibition curve. One may read the EC50 as the concentration that produces a half-maximal response.

Assay [1] deals with Dihydrofolate reductase (Lactobacillus casei, UniProt P00381). Nature of the assay: Inhibitory activity against dihydro folate reductase from Lactobacillus casei. Also noted: species or system Lacticaseibacillus casei.
Chain of Dihydrofolate reductase (Lactobacillus casei, UniProt P00381) (P00381 whole entry): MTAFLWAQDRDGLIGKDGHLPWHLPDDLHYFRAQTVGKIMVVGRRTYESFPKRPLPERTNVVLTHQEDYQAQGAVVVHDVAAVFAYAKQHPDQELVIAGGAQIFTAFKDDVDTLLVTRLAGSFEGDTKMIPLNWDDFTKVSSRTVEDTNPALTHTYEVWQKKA
For assay [2], the target named is T1, Dihydrofolate reductase (Homo sapiens, UniProt P00374).
T1 sequence (P00374 whole entry): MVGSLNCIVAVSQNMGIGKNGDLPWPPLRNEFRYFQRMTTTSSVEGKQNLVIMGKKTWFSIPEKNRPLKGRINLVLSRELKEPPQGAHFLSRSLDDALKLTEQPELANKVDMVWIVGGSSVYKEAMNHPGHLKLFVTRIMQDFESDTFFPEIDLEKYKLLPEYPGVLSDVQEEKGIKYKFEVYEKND
The experiment in a line: Inhibitory activity against dihydro folate reductase from human recombinant sources.

For assay [3], the target named is T2, Thymidylate synthase (Lactobacillus casei, UniProt P00469).
T2 sequence (P00469 whole entry): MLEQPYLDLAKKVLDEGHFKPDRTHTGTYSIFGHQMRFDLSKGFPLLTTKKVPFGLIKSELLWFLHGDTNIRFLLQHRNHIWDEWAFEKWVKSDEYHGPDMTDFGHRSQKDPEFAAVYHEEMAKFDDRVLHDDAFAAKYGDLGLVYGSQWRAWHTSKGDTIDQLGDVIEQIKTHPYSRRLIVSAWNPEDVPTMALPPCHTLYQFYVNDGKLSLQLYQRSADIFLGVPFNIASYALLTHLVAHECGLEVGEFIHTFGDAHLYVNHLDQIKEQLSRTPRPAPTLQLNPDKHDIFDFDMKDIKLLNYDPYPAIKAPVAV
Nature of the assay: Inhibitory activity against thymidylate Synthase from Lactobacillus casei. Also noted: species or system Lacticaseibacillus casei.

Assay [4] has as its target Thymidylate synthase (Homo sapiens, UniProt P04818). The experiment in a line: Inhibitory activity against thymidylate Synthase from human recombinant sources.
For the next assay, the system named is A253 cell line. Nature of the assay: Growth inhibition against Human squamous cell line(A 253). The assay is classed as functional, cell-based. In a few lines:
(§1)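 Continuous drug exposure growth assay. CCRF-CEM and its MTX-resistant subline R30dm (1% of parental FPGS activity) cultured as previously reported; A253 and FaDu squamous carcinoma monolayers subcultured in RPMI 1640/10% fetal calf serum. EC50 read visually from plots of percent control growth against log drug concentration. Averages ± range for n = 2, ± SD for n ≥ 3.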

Assay [5] has as its system CCRF-CEM. The experiment in a line: Growth inhibition against Human leukemic cell line (Methotrexate resistant CCRF-CEM). It is filed as functional, cell-based. An outline of the steps:
as §1

In assay [6] the test system is CCRF-CEM. Nature of the assay: Growth inhibition against Human leukemic cell line(CCRF-CEM). It is filed as functional, cell-based. An outline of the steps: as §1
The target in assay [7] is T1, Dihydrofolate reductase. The experiment in a line: Inhibitory activity against dihydro folate reductase from human CCRF-CEM leukemic cell line.
The subject of assay [8] is FaDu. The experiment in a line: Protection against the growth inhibition against Human squamous cell line(Fadu). More on the design: scale not given: the % may be the effect or the level left. The assay is classed as functional.
Assay [9] has as its system FaDu. The experiment in a line: Protection by 10 uM LV against the growth inhibition against Human squamous cell line(Fadu). The assay is classed as functional. More on the design: scale not given: the % may be the effect or the level left.
Assay [10] deals with FaDu. The experiment in a line: Protection by 40 uM against the Growth inhibition against Human squamous cell line(Fadu), in the presence of 40 uM thymidine. It is filed as functional. Also noted: scale not given: the % may be the effect or the level left.
For assay [11], the system named is FaDu. Nature of the assay: Protection by 50 uM against the Growth inhibition against Human squamous cell line(Fadu). Also noted: scale not given: the % may be the effect or the level left. It is filed as functional.
Assay [12] relates to FaDu. Nature of the assay: Protection by 50 uM+40 uM against Growth inhibition against Human squamous cell line(Fadu), in the presence of 50 uM hypoxanthine +40 uM thymidine. It is filed as functional. More on the design: scale not given: the % may be the effect or the level left.
Assay [13] has as its system FaDu. The experiment in a line: Growth inhibition against Human squamous cell line(Fadu). It is filed as functional, cell-based. An outline of the steps: as §1
Assay [14] concerns CCRF-CEM. Nature of the assay: Growth inhibition against Human leukemic cell line(CCRF-CEM) during continuous exposure.

Chain of Thymidylate synthase (Homo sapiens, UniProt P04818) (P04818 whole entry): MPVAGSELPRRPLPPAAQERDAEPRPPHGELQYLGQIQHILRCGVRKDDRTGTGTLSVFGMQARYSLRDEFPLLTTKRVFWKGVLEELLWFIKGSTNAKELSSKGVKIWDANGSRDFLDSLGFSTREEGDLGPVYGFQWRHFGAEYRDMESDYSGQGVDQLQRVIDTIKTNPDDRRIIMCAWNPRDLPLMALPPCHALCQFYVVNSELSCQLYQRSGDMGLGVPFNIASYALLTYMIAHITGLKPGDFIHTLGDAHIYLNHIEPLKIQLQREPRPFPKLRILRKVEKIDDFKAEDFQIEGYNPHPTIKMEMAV

On to `CC1=C(Sc2ccncc2)C2C(=O)NC(N)=NC2N1` (centres undefined), for which the IC50 is > 69000 nM at Dihydrofolate reductase [1], > 69000 nM on Dihydrofolate reductase [2], 100000 nM against Thymidylate synthase [3] and 340 nM on Thymidylate synthase [4].

In the case of `CC1=C(Sc2ccc(C(=O)NC(CCC(=O)O)C(=O)O)cc2)C2C(=O)NC(N)=NC2N1` (centres undefined), the concentration for a half-maximal effect (EC50) was determined as 3000 nM with A253 cell line, 810 nM with CCRF-CEM [5], 450 nM in the assay on CCRF-CEM [6] and 530 nM in the assay on FaDu [13]. The half-maximal inhibitory concentration (IC50) is 2200 nM on Dihydrofolate reductase [1], 124 nM on Dihydrofolate reductase [7], 2200 nM on Dihydrofolate reductase [2] and 21 nM on Thymidylate synthase [3]. In addition, the Control in the assay with FaDu [8] is reported as 5%; with FaDu [9] it was 7%; with FaDu [10], 83%; in the assay with FaDu [11], 4%; in the assay on FaDu [12] it was 78%.

In the assay on CCRF-CEM [14], `C#CCN(Cc1ccc2[nH]c(N)nc(=O)c2c1)c1ccc(C(=O)NC(CCC(=O)O)C(=O)O)cc1` (centres undefined) registered a 50% effective concentration (EC50) of 720 nM.

In the case of `CN(Cc1cnc2nc(N)nc(N)c2n1)c1ccc(C(=O)N[C@@H](CCC(=O)O)C(=O)O)cc1` [METHOTREXATE], in the assay with A253 cell line, the midpoint of the response, the EC50, lay at 13 nM. The Control was determined as 2% with FaDu [8]; 114% in the assay with FaDu [9]; 11% in the assay with FaDu [10]; 18% in the assay with FaDu [11]; 95% in the assay with FaDu [12].
